Measurements: ChEMBL document CHEMBL4304756, “Second-Generation Tryptamine Derivatives Potently Sensitize Colistin Resistant Bacteria to Colistin” (ACS Med Chem Lett, 2019)
Active and inactive are the calls of the source. The rule behind the calls is not given here.

Assays:
Acinetobacter baumannii [1] = assay: Potentiation of colistin-induced antibacterial activity against Acinetobacter baumannii 17978 assessed as colistin MIC at 50 uM incubated for 16 hrs by broth microdilution method (reference value: 2 ug/ml); type: functional; conditions: Acinetobacter baumannii, 17978, 16 h
Acinetobacter baumannii [2] = assay: Potentiation of colistin-induced antibacterial activity against Acinetobacter baumannii 17978 harbouring mcr-1 gene assessed as colistin MIC at 50 uM incubated for 16 hrs by broth microdilution method (reference value: 16 ug/ml); type: functional; conditions: Acinetobacter baumannii, 17978, 16 h
Escherichia coli = assay: Potentiation of colistin-induced antibacterial activity against Escherichia coli YD626 harbouring mcr-1 gene assessed as reduction in colistin MIC at 5 uM incubated for 16 hrs by broth microdilution method (reference value: 8 ug/ml); type: functional; conditions: YD626, 16 h
Method in brief: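 For the dose-response, colistin MIC was measured against mcr-1 plasmid-bearing E. coli, K. pneumoniae and A. baumannii while the adjuvant concentration was lowered stepwise (30, 15 μM, down to 5 μM). The aim was to find where the MIC rose above the 2 μg/mL CLSI susceptibility breakpoint.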

Klebsiella pneumoniae [3] = assay: Potentiation of colistin-induced antibacterial activity against Klebsiella pneumoniae B9 assessed as reduction in colistin MIC at 7.5 uM incubated for 16 hrs by broth microdilution method (reference value: 512 ug/ml); type: functional; conditions: B9, 16 h
Klebsiella pneumoniae [4] = assay: Potentiation of colistin-induced antibacterial activity against Klebsiella pneumoniae C3 assessed as reduction in colistin MIC at 20 uM incubated for 16 hrs by broth microdilution method (reference value: 512 ug/ml); type: functional; conditions: C3, 16 h
Method in brief: (§1)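 Colistin MIC was measured against chromosomally colistin-resistant strains (K. pneumoniae B9, C3; A. baumannii 4106, among four strains) with adjuvant at fixed levels from 20 μM down to 7.5 μM. Fold reduction was reported against colistin alone, with the CLSI breakpoint taken as ≤2 μg/mL.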

Klebsiella pneumoniae [5] = assay: Potentiation of colistin-induced antibacterial activity against Klebsiella pneumoniae C3 assessed as reduction in colistin MIC at 7.5 uM incubated for 16 hrs by broth microdilution method (reference value: 512 ug/ml); type: functional; conditions: C3, 16 h; method in brief: as §1
Acinetobacter baumannii [6] = assay: Potentiation of colistin-induced antibacterial activity against Acinetobacter baumannii 3941 assessed as reduction in colistin MIC at 20 uM incubated for 16 hrs by broth microdilution method (reference value: 512 ug/ml); type: functional; conditions: Acinetobacter baumannii, 3941, 16 h
Acinetobacter baumannii [7] = assay: Potentiation of colistin-induced antibacterial activity against Acinetobacter baumannii 3941 assessed as reduction in colistin MIC at 15 uM incubated for 16 hrs by broth microdilution method (reference value: 512 ug/ml); type: functional; conditions: Acinetobacter baumannii, 3941, 16 h
Acinetobacter baumannii [8] = assay: Potentiation of colistin-induced antibacterial activity against Acinetobacter baumannii 3941 assessed as reduction in colistin MIC at 7.5 uM incubated for 16 hrs by broth microdilution method (reference value: 512 ug/ml); type: functional; conditions: Acinetobacter baumannii, 3941, 16 h
Acinetobacter baumannii [9] = assay: Potentiation of colistin-induced antibacterial activity against Acinetobacter baumannii 17978 harbouring mcr-1 gene assessed as colistin sensitization activity in presence of Tween 80 at 30 uM incubated for 16 hrs by broth microdilution method; type: functional, organism-based
Method in brief: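 To exclude nonspecific aggregation, colistin resensitization of A. baumannii 17978+mcr-1 was run with adjuvant at 30 μM, with and without 0.01% Tween 80.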

[10] = Hemolytic activity in sheep RBC at 200 uM incubated for 1 hr by UV spectrophotometry; type: ADME, cell-based, Ovis aries, Erythrocyte; conditions: sheep red blood cells (erythrocytes), read-out: Activity
Method in brief: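 Red blood cells exposed to compound at 200 μM, with percent cell lysis recorded.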

[11] = Cytotoxicity against mouse 4T1 cells assessed as reduction in cell viability incubated for 18 hrs by MTT assay; type: cell-based
Method in brief: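 4T1 mouse mammary tumor cells exposed to compound for 18 h, alone or together with colistin at 1 μg/mL. Medium then aspirated and replaced with 0.5 mg/mL MTT in culture medium for colorimetric viability read-out. CT50 taken as the concentration giving 50% cell viability.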

## O=C(NCCc1c[nH]c2ccc(Br)cc12)Nc1cc(Cl)c(Br)c(Cl)c1
Acinetobacter baumannii [1]
  MIC: 0.5 µg/mL
Acinetobacter baumannii [2]
  MIC: 0.5 µg/mL
Escherichia coli
  MIC: 1 µg/mL
Klebsiella pneumoniae [3]
  MIC: ≤ 0.25 µg/mL
Klebsiella pneumoniae [4]
  MIC: 0.5 µg/mL
Klebsiella pneumoniae [5]
  MIC: 2 µg/mL
Acinetobacter baumannii [6]
  MIC: 2 µg/mL
Acinetobacter baumannii [7]
  MIC: 4 µg/mL
Acinetobacter baumannii [8]
  MIC: 16 µg/mL
Acinetobacter baumannii [9]
  Activity: Active
[10]
  hemolysis at 1 h, 200 µM: < 2.5%
[11]
  CC50 at 18 h: 94.1 µM
